Measurements: ChEMBL document CHEMBL1135284 (Bioorg Med Chem Lett, 2002)

Experiments:
[1] = Oral bioavailability; assay type: ADME, organism-based; settings: rat, in vivo
Procedure, shortened: (§1)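 Conscious rats dosed by oral route (30 mg/kg) and iv bolus (0.15 mg/kg). Thrombin time tracked over time after each dose. %F derived by comparing areas under the TT-versus-time curves for the two routes.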

Rattus norvegicus [2] = assay: Mean occlusion time after (iv) bolus dose of 0.75 mg/kg followed by an infusion of 50 ug/kg/min was determined in rat arterial thrombosis model; assay type: functional
Rattus norvegicus [3] = assay: Thrombin time was determined after (iv) bolus dose of 0.75 mg/kg followed by an infusion of 50 ug/kg/min in rat arterial thrombosis model; assay type: functional
Rattus norvegicus [4] = assay: Activated partial thromboplastin time was determined after (iv) bolus dose of 0.75 mg/kg followed by an infusion of 50 ug/kg/min in rat arterial thrombosis model; assay type: functional
[5] = Bioavailability was reported; assay type: ADME, organism-based; settings: rat, in vivo; procedure, shortened: as §1

bioavailability [1] [%] | bioavailability [5] [%] | SMILES | MOT (Rattus norvegicus [2]) [min] | TT (Rattus norvegicus [3]) [s] | aPTT (Rattus norvegicus [4]) [s]
0.7 | – | N/C(=N/O)N1CCC(CNC(=O)[C@@H]2CC[C@H]3CN(S(=O)(=O)CC(c4ccccc4)c4ccccc4)CC(=O)N32)CC1 | 45 | 148 | 26
~0.5 | – | N=C(N)c1ccc(CNC(=O)[C@@H]2CC[C@H]3CN(S(=O)(=O)Cc4ccccc4)CC(=O)N32)cc1 | – | – | –
2.2 | – | N=C(N)N1CCC(CNC(=O)[C@@H]2CC[C@H]3CN(S(=O)(=O)CC(c4ccccc4)c4ccccc4)CC(=O)N32)CC1 | 36 | 214 | 35
– | – | Nc1ccc(CNC(=O)[C@@H]2CC[C@H]3CN(S(=O)(=O)CC(c4ccccc4)c4ccccc4)CC(=O)N32)cn1 | 30 | 51 | 19
0.1 | – | N=C(N)[C@H]1CC[C@H](CNC(=O)[C@@H]2CC[C@H]3CN(S(=O)(=O)C(c4ccccc4)c4ccccc4)CC(=O)N32)CC1 | 44 | 724 | 54
– | – | N=C(N)N1CCC(CNC(=O)[C@@H]2CC[C@H]3CN(S(=O)(=O)C(c4ccccc4)c4ccccc4)CC(=O)N32)CC1 | 52 | 154 | 28
– | – | Cc1nc(N)ccc1CNC(=O)[C@@H]1CC[C@H]2CN(S(=O)(=O)C(c3ccccc3)c3ccccc3)CC(=O)N21 | >60 | 102 | 27
– | – | N=C(N)N1CCC(CNC(=O)[C@@H]2CC[C@H]3CN(C(=O)CC(c4ccccc4)c4ccccc4)CC(=O)N32)CC1 | 21 | 85 | 29
~0.5 | – | N/C(=N\O)N1CCC(CNC(=O)[C@@H]2CC[C@H]3CN(S(=O)(=O)Cc4ccccc4)CC(=O)N32)CC1 | – | – | –
– | 1.5 | N[C@H]1CC[C@H](CNC(=O)[C@@H]2CC[C@H]3CN(S(=O)(=O)CC(c4ccccc4)c4ccccc4)CC(=O)N32)CC1 | 37 | 150 | 35
– | – | N=C(N)c1ccc(CNC(=O)[C@@H]2CC[C@H]3CN(S(=O)(=O)C(c4ccccc4)c4ccccc4)CC(=O)N32)cc1 | 51 | 631 | 54
– | – | N/C(=N/O)N1CCC(CNC(=O)[C@@H]2CC[C@H]3CN(C(=O)CC(c4ccccc4)c4ccccc4)CC(=O)N32)CC1 | 35 | 63 | 23
2.7 | – | N/C(=N/O)N1CCC(CNC(=O)[C@@H]2CC[C@H]3CN(S(=O)(=O)CCc4ccccc4)CC(=O)N32)CC1 | 49 | 146 | 25
– | – | Cc1cc(C(=N)N)ccc1CNC(=O)[C@@H]1CC[C@H]2CN(S(=O)(=O)C(c3ccccc3)c3ccccc3)CC(=O)N21 | >60 | 354 | 42
– | – | N=C(N)c1ccc(CNC(=O)[C@@H]2CC[C@H]3CN(S(=O)(=O)CC(c4ccccc4)c4ccccc4)CC(=O)N32)cc1 | >60 | 636 | 74
– | – | N[C@H]1CC[C@H](CNC(=O)[C@@H]2CC[C@H]3CN(S(=O)(=O)C(c4ccccc4)c4ccccc4)CC(=O)N32)CC1 | >60 | 216 | 44
1.9 | – | N/C(=N/O)N1CCC(CNC(=O)[C@@H]2CC[C@H]3CN(S(=O)(=O)C(c4ccccc4)c4ccccc4)CC(=O)N32)CC1 | 46 | 230 | 28
